Results: PMC4659352 (Molecular cancer therapeutics, 2014)
*1 amine or outer side, *2 acyl side, *3 side chain or, on linkers, in order; H or OH if unused. Where a SMILES comes first, the peptide text is derived from it. [ ]: non-standard residue; d: D form. γGlu = O=C(O)[C@H](CCC(=O)[*:2])N[*:1]

Experiments:
LNCaP xenografts = test: LNCaP subcutaneous xenograft therapy study; type: in vivo, mouse
CWR22Rv1 xenografts = test: CWR22Rv1 subcutaneous xenograft therapy study; type: in vivo, mouse; conditions: 7 mg/kg tail vein at days 0, 3, 6, 9
[1] = system: primary and metastatic tumor models; conditions: intratumoral or systemic injection; ref [22], [23]; cited from earlier work
PC3 = test: MTT cell viability assay, PC3; type: cell-based, human; conditions: PSMA-null PC3, standard culture conditions with 10% fetal bovine serum, 72 hours
Procedure, shortened: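 PC3 cells (about 3,000 per well) were kept in RPMI-1640 with 10% FBS, 1% pen/strep and 2 mmol/L L-glutamine at 37°C and 5% CO2. They were exposed to a concentration range of test compound for 72 hours. Viability was read by MTT, and IC50 was calculated.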

PSMA = PSMA (Homo sapiens, UniProt Q04609); test: Protease digestion with purified recombinant PSMA monitored by MALDI-TOF; type: biochemical
Sequence of PSMA (Q04609 whole entry): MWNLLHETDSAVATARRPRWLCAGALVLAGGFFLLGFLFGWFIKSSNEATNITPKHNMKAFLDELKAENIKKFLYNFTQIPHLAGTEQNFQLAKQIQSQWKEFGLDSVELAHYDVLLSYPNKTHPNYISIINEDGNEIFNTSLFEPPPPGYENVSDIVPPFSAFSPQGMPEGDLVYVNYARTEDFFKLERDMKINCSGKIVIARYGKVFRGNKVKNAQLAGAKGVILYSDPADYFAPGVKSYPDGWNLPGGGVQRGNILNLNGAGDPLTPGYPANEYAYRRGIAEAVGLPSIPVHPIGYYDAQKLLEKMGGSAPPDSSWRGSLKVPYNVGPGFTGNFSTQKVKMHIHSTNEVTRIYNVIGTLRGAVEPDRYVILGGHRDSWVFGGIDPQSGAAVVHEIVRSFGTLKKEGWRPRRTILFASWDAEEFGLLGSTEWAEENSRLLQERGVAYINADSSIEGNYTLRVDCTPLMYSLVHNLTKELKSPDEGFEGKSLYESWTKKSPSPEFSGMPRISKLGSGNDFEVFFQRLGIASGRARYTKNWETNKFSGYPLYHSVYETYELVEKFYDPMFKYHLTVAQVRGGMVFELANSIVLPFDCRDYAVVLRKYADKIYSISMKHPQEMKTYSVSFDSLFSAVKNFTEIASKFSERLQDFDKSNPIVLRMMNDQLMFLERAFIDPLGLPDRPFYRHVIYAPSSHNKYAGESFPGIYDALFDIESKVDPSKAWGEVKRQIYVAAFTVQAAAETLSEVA

healthy nude mice = test: Toxicity study in healthy nude mice; type: in vivo, mouse
[2] = Solubility of the propeptides at dosing; type: physicochemical; conditions: dissolved in DMSO and diluted in sterile PBS, 5% v/v DMSO
PC3 xenografts = conditions: PC3 (PSA-, PSMA-) xenograft, 7 mg/kg tail vein at days 0, 3, 6, 9
human red blood cells = test: Hemolysis assay with washed human red blood cells; type: cell-based; conditions: 1 µmol/L peptide, 2% v/v human RBC, 1 hour, 37°C
Procedure, shortened: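 Test compound was dissolved in DMSO and diluted in 1× PBS to 100, 10 and 1 µmol/L. It was incubated with washed human RBCs (2% v/v) for 1 hour at 37°C. RBCs in PBS alone served as zero lysis and 1% Triton X-100 as 100% lysis. Cells were pelleted and supernatant absorbance read at 540 nm, in triplicate.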

PSA = PSA substrate sequence used in PSA1 and PSA2; ref [27]; cited from earlier work
[3] = 7 mg/kg tail vein at days 0, 3, 6, 9

In the case of `CC(C)C[C@H](NC(=O)[C@H](CC(C)C)NC(=O)[C@@H](CCCCN)NC(=O)[C@H](CC(C)C)NC(=O)[C@H](CC(C)C)NC(=O)[C@H](CCCCN)NC(=O)[C@@H](CCCCN)NC(=O)[C@@H](CC(C)C)NC(=O)[C@H](CC(C)C)NC(=O)[C@@H](CCCCN)NC(=O)[C@H](CCCCN)NC(=O)[C@H](CC(C)C)NC(=O)[C@@H](CC(C)C)NC(=O)[C@H](CCCCN)NC(=O)[C@@H](N)CC(C)C)C(N)=O` [KLL, reference compound] (H-LK[dL]LK[dK]L[dL][dK]KLL[dK]LL-NH2), the “tumor growth compared with the saline control at day 9” value (LNCaP xenografts; [3]) is listed as “Inhibition of tumor growth”, the “tumor volume by day 28 relative to the γE-KLL arm” value (CWR22Rv1 xenografts) is listed as “double the volume of the γE-KLL–treated arm” and the “effect on tumor growth” value [1] is listed as “inhibit the growth of primary and metastatic tumor models”.
In the case of `CC(C)C[C@H](NC(=O)[C@H](CC(C)C)NC(=O)[C@@H](CCCCN)NC(=O)[C@H](CC(C)C)NC(=O)[C@H](CC(C)C)NC(=O)[C@H](CCCCN)NC(=O)[C@@H](CCCCN)NC(=O)[C@@H](CC(C)C)NC(=O)[C@H](CC(C)C)NC(=O)[C@@H](CCCCN)NC(=O)[C@H](CCCCN)NC(=O)[C@H](CC(C)C)NC(=O)[C@@H](CC(C)C)NC(=O)[C@H](CCCCN)NC(=O)[C@@H](N)CC(C)C)C(=O)N[C@@H](CCC(=O)N[C@@H](CCC(=O)N[C@@H](CCC(=O)N[C@@H](CCC(=O)N[C@@H](CCC(=O)N[C@@H](CCC(=O)N[C@@H](CCC(=O)O)C(=O)O)C(=O)O)C(=O)O)C(=O)O)C(=O)O)C(=O)O)C(=O)O` [γE-KLL] (H-LK[dL]LK[dK]L[dL][dK]KLL[dK]LL[γGlu][γGlu][γGlu][γGlu][γGlu][γGlu]E-OH; N-terminus assumed), the “toxicity in PC3” value (PC3) is reported as “no toxicity”, the “cleavage of the γ-linked glutamic acid inhibitory domain by PSMA” value (PSMA; 50 µg peptide, 5 µg PSMA, 4 hours, 37°C, pH 7.8, MALDI-TOF) is reported as “Cleavage of γ-linked glutamic acid residues from the peptide sequence by PSMA was detected” and the “degradation by PSMA in the presence of EDTA” value (PSMA; PSMA with EDTA in the buffer, MALDI-TOF) is reported as “no degradation”. The “Treated tumor/Control tumor (T/C) ratio at day 28” value (LNCaP xenografts; [3]) was 0.3, the “tumor growth compared with the saline control at day 9” value (LNCaP xenografts; [3]) was “Inhibition of tumor growth” and the “tumor volume at day 28” value (LNCaP xenografts; 7 mg/kg tail vein at days 0, 3, 6, 9, n = 10 mice) was 220.3 ± 44.6 mm^3. The “Treated tumor/Control tumor (T/C) ratio at day 28” value (CWR22Rv1 xenografts) was 0.3, the “toxicity in healthy nude mice” value (healthy nude mice) was “nontoxic” and the “dose above which solubility issues became apparent” value [2] was “above 10 mg/kg”. The “therapeutic effect in PC3 tumors” value (PC3 xenografts) was “No therapeutic effect”.
With “H-DDDDDDDLKLLKKLLKKLLKLL-NH2 [D7-KLL-NH2]” the “hemolysis at 1 µmol/L” value (human red blood cells) was “little hemolytic activity”.
For H-LKLLKKLLKKLLKLLDDDDDDD-OH [KLL-D7-OH], the “hemolysis at 1 µmol/L” value (human red blood cells) was “minimal hemolysis”.
In the case of “SSKLQ [SSLQ, serine–serine–lysine–leucine–glutamine]”, the kcat/km (PSA) is given as 23.6 s^−1 (mol/L)^−1.
